{"source": "paper PMC7787346", "about": "(Clinical cancer research : an official journal of the …, 2019)", "key": {"[1]": {"system": "pediatric patients with relapsed or refractory acute leukemia", "settings": "selinexor plus fludarabine and cytarabine; cited from earlier work"}, "[2]": {"system": "patients with previously untreated poor-risk AML", "test": "Phase I trial of selinexor plus 7+3: response", "format": "in vivo, human", "settings": "for Median overall survival: 95% CI 3.74–NR"}, "[3]": {"system": "patients with previously untreated poor-risk AML", "test": "G-banding cytogenetic analysis of bone marrow aspirates at follow-up", "format": "in vivo, human", "method_in_brief": "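G-banding cytogenetics was done on each patient's bone marrow aspirate at diagnosis and, for most patients, at response assessment. Marrow aspirations and biopsies for response were taken between days 28 and 72 after induction or reinduction: daunorubicin/cytarabine 7+3 (or 5+2) plus oral test compound at 60 or 80 mg.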"}, "[4]": {"test": "Plasma pharmacokinetics of selinexor", "format": "in vivo, human", "settings": "for Tmax / AUC(0-t) / Cmax: human, plasma; for AUC(0-t): AUC0–8h"}, "gated CD34+ cells": {"system": "gated CD34+ cells", "test": "Ex vivo sensitivity of patient bone marrow MNCs, flow cytometry for apoptosis", "format": "cell-based, human", "method_in_brief": "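Screening bone marrow aspirates were Ficoll-enriched for mononuclear cells and plated at 3 million cells per mL. Cells were incubated 20 hours with titrated test compound, alone or combined with 40 µmol/L cytarabine or 1 µmol/L daunorubicin. Apoptosis (active caspase-3) was measured by flow cytometry on gated CD34+ cells. Of 10 samples, 2 were excluded for low viability or <5% CD34+ cells, leaving 8.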"}, "[5]": {"system": "AML cell lines and AML patient cells", "test": "Preclinical combination studies of selinexor and daunorubicin", "format": "cell-based", "settings": "Supplementary Figs. S1 and S2, Supplementary Table S1"}, "[6]": {"system": "patients with previously untreated poor-risk AML", "format": "in vivo"}, "[7]": {"settings": "16 response eligible patients, poor-risk by NCCN criteria"}, "[8]": {"settings": "19 patients evaluable for response"}, "[9]": {"settings": "treatment failure (n = 9), baseline 1, 5 not assessed"}}, "note": "Entries after “also recorded” stand apart in the source; their conditions may differ."}
{"smiles": "O=C(/C=C\\n1cnc(-c2cc(C(F)(F)F)cc(C(F)(F)F)c2)n1)NNc1cnccn1", "note": "[selinexor]", "values": [{"measurement": "Patients who tested negative for measurable residual disease", "setting": "[1]", "value": 5, "unit": "patients"}, {"measurement": "CRi after second induction", "setting": "[2]; 6 patients who received a second induction (selinexor + 5+2)", "value": 17, "unit": "%"}, {"measurement": "CR/CRi rate", "setting": "[2]; 7 evaluable patients with TP53 mutation at diagnosis (6 with complex karyotype)", "value": 43, "unit": "%"}, {"measurement": "Median OS", "setting": "[2]; 10 responding patients, median follow-up 28.9 months", "value": "not reached"}, {"measurement": "CR/CRi rate", "setting": "[2]; 16 evaluable patients treated at the RP2D (80 mg)", "value": 50, "unit": "%"}, {"measurement": "CR/CRi rate", "setting": "[2]; [7]", "value": 50, "unit": "%"}, {"measurement": "Treatment failures", "setting": "[2]; [7]", "value": 50, "unit": "%"}, {"measurement": "Evaluable patients alive at 12 months (12-month OS)", "setting": "[2]; 19 evaluable patients", "value": 47.4, "unit": "%"}, {"measurement": "Median overall survival", "setting": "[2]; 19 evaluable patients, median follow-up 26.9 months", "value": 10.3, "unit": "months"}, {"measurement": "CR/CRi rate (overall response rate)", "setting": "[2]; [8]", "value": 53, "unit": "%"}, {"measurement": "Patients who achieved CR", "setting": "[2]; [8]", "value": 42, "unit": "%"}, {"measurement": "Patients who achieved CRi", "setting": "[2]; [8]", "value": 11, "unit": "%"}, {"measurement": "Treatment failures due to refractory AML", "setting": "[2]; [8]", "value": 47, "unit": "%"}, {"measurement": "CR", "setting": "[2]; age ≥60, n = 16", "value": "7 (44) no. (%)"}, {"measurement": "CR + CRi", "setting": "[2]; age ≥60, n = 16", "value": "9 (56) no. (%)"}, {"measurement": "CRi", "setting": "[2]; age ≥60, n = 16", "value": "2 (13) no. (%)"}, {"measurement": "Treatment failure", "setting": "[2]; age ≥60, n = 16", "value": "7 (44) no. (%)"}, {"measurement": "CR", "setting": "[2]; age ≥70, n = 8", "value": "3 (38) no. (%)"}, {"measurement": "CR + CRi", "setting": "[2]; age ≥70, n = 8", "value": "3 (38) no. (%)"}, {"measurement": "CRi", "setting": "[2]; age ≥70, n = 8", "value": "0 (0) no. (%)"}, {"measurement": "Patients alive at median follow-up", "setting": "[2]; all 21 patients, median follow-up 28.9 months", "value": 38, "unit": "%"}, {"measurement": "Median overall survival", "setting": "[2]; entire cohort, n = 21", "value": 10.3, "unit": "months"}, {"measurement": "CR", "setting": "[2]; evaluable patients, n = 19", "value": "8 (42.1) no. (%)"}, {"measurement": "CR + CRi", "setting": "[2]; evaluable patients, n = 19", "value": "10 (52.6) no. (%)"}, {"measurement": "CRi", "setting": "[2]; evaluable patients, n = 19", "value": "2 (10.5) no. (%)"}, {"measurement": "Treatment failure", "setting": "[2]; evaluable patients, n = 19", "value": "9 (47.4) no. (%)"}, {"measurement": "Responders alive", "setting": "[2]; median follow-up of 28.9 months", "value": 60, "unit": "%"}, {"measurement": "Responding patients who remained in CR/CRi", "setting": "[2]; median follow-up of over 2 years, all underwent allogeneic stem cell transplant in first remission", "value": "5 of 10"}, {"measurement": "CR/CRi rate", "setting": "[2]; patients who had previously received a hypomethylating agent (8 patients)", "value": 13, "unit": "%"}, {"measurement": "CR", "setting": "[2]; prior HMA, n = 8", "value": "1 (13) no. (%)"}, {"measurement": "CR + CRi", "setting": "[2]; prior HMA, n = 8", "value": "1 (13) no. (%)"}, {"measurement": "CRi", "setting": "[2]; prior HMA, n = 8", "value": "0 (0) no. (%)"}, {"measurement": "Treatment failure", "setting": "[2]; prior HMA, n = 8", "value": "7 (87) no. (%)"}, {"measurement": "CR", "setting": "[2]; sAML, n = 12", "value": "3 (25) no. (%)"}, {"measurement": "CR + CRi", "setting": "[2]; sAML, n = 12", "value": "4 (33) no. (%)"}, {"measurement": "CRi", "setting": "[2]; sAML, n = 12", "value": "1 (8) no. (%)"}, {"measurement": "Treatment failure", "setting": "[2]; sAML, n = 12", "value": "8 (67) no. (%)"}, {"measurement": "Cytogenetics at follow-up: Chr 5 abnormalities", "setting": "[3]; responders (n = 10), baseline 0", "value": 0, "unit": "no."}, {"measurement": "Cytogenetics at follow-up: Chr 7 abnormalities", "setting": "[3]; responders (n = 10), baseline 1", "value": 1, "unit": "no."}, {"measurement": "Cytogenetics at follow-up: Other Chr abnormalities", "setting": "[3]; responders (n = 10), baseline 2", "value": 0, "unit": "no."}, {"measurement": "Cytogenetics at follow-up: Complex", "setting": "[3]; responders (n = 10), baseline 3", "value": 1, "unit": "no."}, {"measurement": "Cytogenetics at follow-up: Diploid", "setting": "[3]; responders (n = 10), baseline 4", "value": 8, "unit": "no."}, {"measurement": "Cytogenetics at follow-up: Chr 7 abnormalities", "setting": "[3]; treatment failure (n = 9), baseline 0, 5 not assessed", "value": 0, "unit": "no."}, {"measurement": "Cytogenetics at follow-up: Chr 5 abnormalities", "setting": "[3]; [9]", "value": 1, "unit": "no."}, {"measurement": "Cytogenetics at follow-up: Other Chr abnormalities", "setting": "[3]; [9]", "value": 0, "unit": "no."}, {"measurement": "Cytogenetics at follow-up: Diploid", "setting": "[3]; treatment failure (n = 9), baseline 3, 5 not assessed", "value": 2, "unit": "no."}, {"measurement": "Cytogenetics at follow-up: Complex", "setting": "[3]; treatment failure (n = 9), baseline 4, 5 not assessed", "value": 1, "unit": "no."}, {"measurement": "Exposure (based on AUC) on days 1 and 15", "setting": "[4]; day 1 versus day 15", "value": "similar"}, {"measurement": "Tmax", "setting": "[4]; oral, Mean Tmax, day 15, delayed absorption", "value": 4, "unit": "h"}, {"measurement": "AUC(0-t)", "setting": "[4]; po, 60 mg, selinexor 60 mg oral, day 1, 4 patients", "value": "1850 ± 972", "unit": "ng·h/mL"}, {"measurement": "AUC(0-t)", "setting": "[4]; po, 60 mg, selinexor 60 mg oral, day 15, 3 patients", "value": "1710 ± 1030", "unit": "ng·h/mL"}, {"measurement": "Cmax", "setting": "[4]; po, 60 mg, Cmax, selinexor 60 mg oral, day 1, 4 patients", "value": "457 ± 196", "unit": "ng/mL"}, {"measurement": "Cmax", "setting": "[4]; po, 60 mg, Cmax, selinexor 60 mg oral, day 15, 3 patients", "value": "392 ± 290", "unit": "ng/mL"}, {"measurement": "Cmax", "setting": "[4]; po, 60 mg, Mean Cmax, selinexor 60 mg oral, day 1, 4 patients", "value": 1030, "unit": "nM"}, {"measurement": "Tmax", "setting": "[4]; po, 60 mg, Tmax, selinexor 60 mg oral, day 1, 4 patients", "value": "2 ± 3.2", "unit": "h"}, {"measurement": "Tmax", "setting": "[4]; po, 60 mg, Tmax, selinexor 60 mg oral, day 15, 3 patients", "value": "4 ± 1.2", "unit": "h"}, {"measurement": "AUC(0-t)", "setting": "[4]; po, 80 mg, selinexor 80 mg oral, day 1, 17 patients", "value": "2590 ± 1110", "unit": "ng·h/mL"}, {"measurement": "AUC(0-t)", "setting": "[4]; po, 80 mg, selinexor 80 mg oral, day 15, 13 patients", "value": "2100 ± 1080", "unit": "ng·h/mL"}, {"measurement": "Cmax", "setting": "[4]; po, 80 mg, Cmax, selinexor 80 mg oral, day 1, 17 patients", "value": "601 ± 302", "unit": "ng/mL"}, {"measurement": "Cmax", "setting": "[4]; po, 80 mg, Cmax, selinexor 80 mg oral, day 15, 13 patients", "value": "482 ± 288", "unit": "ng/mL"}, {"measurement": "Cmax", "setting": "[4]; po, 80 mg, Mean Cmax, selinexor 80 mg oral, day 1, 17 patients", "value": 1360, "unit": "nM"}, {"measurement": "Tmax", "setting": "[4]; po, 80 mg, Tmax, selinexor 80 mg oral, day 1, 17 patients", "value": "2 ± 2.2", "unit": "h"}, {"measurement": "Tmax", "setting": "[4]; po, 80 mg, Tmax, selinexor 80 mg oral, day 15, 13 patients", "value": "4 ± 2.5", "unit": "h"}, {"measurement": "AUC0–8h", "setting": "[4]; selinexor 60 mg oral, day 1, 4 patients", "value": "1,853 ng/h/mL"}, {"measurement": "AUC0–8h", "setting": "[4]; selinexor 80 mg oral, day 1, 17 patients", "value": "2,590 ng/h/mL"}, {"measurement": "Synergy between selinexor and daunorubicin", "setting": "gated CD34+ cells; titrated selinexor with 1 µmol/L daunorubicin, patient samples ex vivo", "value": "no synergy"}, {"measurement": "Effects of the combination on apoptosis", "setting": "gated CD34+ cells; titrated selinexor with 40 µmol/L cytarabine or 1 µmol/L daunorubicin", "value": "additive"}, {"measurement": "Interaction between selinexor and daunorubicin", "setting": "[5]", "value": "strong synergistic interactions; also recorded: strong synergy"}, {"measurement": "Patients who died during the treatment or follow-up phases", "setting": "[6]; 21 patients, majority related to relapsed or refractory AML", "value": 62, "unit": "%"}, {"measurement": "Grade 3/4 nonhematologic TEAE sepsis", "setting": "[6]; grade 3/4, selinexor + 7+3, 21 patients", "value": 14, "unit": "%"}, {"measurement": "Median time to a platelet count ≥50,000", "setting": "[6]; human, in vivo", "value": 35, "unit": "days"}, {"measurement": "Median time to absolute neutrophil count (ANC) ≥500", "setting": "[6]; human, in vivo", "value": 26, "unit": "days"}, {"measurement": "Patients with at least one grade 3/4 AE", "setting": "[6]; human, in vivo", "value": 95, "unit": "%"}, {"measurement": "Only grade 3 AE during maintenance therapy", "setting": "[6]; in vivo", "value": "fatigue"}, {"measurement": "Patients who experienced at least 1 TEAE", "setting": "[6]; in vivo", "value": "Every patient"}, {"measurement": "Patients who experienced diarrhea or hyponatremia", "setting": "[6]; in vivo", "value": "None"}]}
